This is a sample that favours compounds with a hit; in the whole collection about 2.3% have one here.
TRPC4 block – inhibitors of mouse TRPC4 channel. B-score at 10 µM. 300,000 compounds, 0.39% hits. HEK293 TRPC4beta/mu-opioid, DAMGO-evoked Fluo4 calcium flux; stronger effect = lower value. AID 2247;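 active = B-score over 3 SD under the library average, no early fluorescence shift, positive overall ratio signal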
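Material: HEK293 cells with stable TRPC4beta plus mu-opioid receptor expression / Probe or stimulus: DAMGO in two steps, submaximal then maximal / Compound: single concentration per test compound / Technique: kinetic Fluo4 fluorescence imaging of calcium influx / Read-out: per-well B score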
TRPC4 PAM – allosteric potentiators of mouse TRPC4 channel; 310,000 compounds, 0.42% hits; AID 2227; HEK293 TRPC4beta/mu-opioid, DAMGO EC20, Fluo-4 Ca2+ flux; stronger effect = higher value; B-score at 10 µM; Q9QUQ5;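 active = B-score of calcium response area above 5 SD of library B-scores, with initial fluorescence ratio within 5 SD of library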;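 also: B-score of integrated fluorescence ratio over time as area under calcium response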
TRPC6 activator – mouse TRPC6 channel activation; Q61143; HEK293-TRPC6 membrane potential dye fluorescence; stronger effect = higher value; 310,000 compounds, 0.13% hits; B-score at 10 µM;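 active = B-score of the integrated fluorescence ratio above library mean plus 3 SD, and starting fluorescence ratio within library mean plus 5 SD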;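 also: higher score means more depolarization so channel activation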
Target sequence (Q61143 whole entry, looked up): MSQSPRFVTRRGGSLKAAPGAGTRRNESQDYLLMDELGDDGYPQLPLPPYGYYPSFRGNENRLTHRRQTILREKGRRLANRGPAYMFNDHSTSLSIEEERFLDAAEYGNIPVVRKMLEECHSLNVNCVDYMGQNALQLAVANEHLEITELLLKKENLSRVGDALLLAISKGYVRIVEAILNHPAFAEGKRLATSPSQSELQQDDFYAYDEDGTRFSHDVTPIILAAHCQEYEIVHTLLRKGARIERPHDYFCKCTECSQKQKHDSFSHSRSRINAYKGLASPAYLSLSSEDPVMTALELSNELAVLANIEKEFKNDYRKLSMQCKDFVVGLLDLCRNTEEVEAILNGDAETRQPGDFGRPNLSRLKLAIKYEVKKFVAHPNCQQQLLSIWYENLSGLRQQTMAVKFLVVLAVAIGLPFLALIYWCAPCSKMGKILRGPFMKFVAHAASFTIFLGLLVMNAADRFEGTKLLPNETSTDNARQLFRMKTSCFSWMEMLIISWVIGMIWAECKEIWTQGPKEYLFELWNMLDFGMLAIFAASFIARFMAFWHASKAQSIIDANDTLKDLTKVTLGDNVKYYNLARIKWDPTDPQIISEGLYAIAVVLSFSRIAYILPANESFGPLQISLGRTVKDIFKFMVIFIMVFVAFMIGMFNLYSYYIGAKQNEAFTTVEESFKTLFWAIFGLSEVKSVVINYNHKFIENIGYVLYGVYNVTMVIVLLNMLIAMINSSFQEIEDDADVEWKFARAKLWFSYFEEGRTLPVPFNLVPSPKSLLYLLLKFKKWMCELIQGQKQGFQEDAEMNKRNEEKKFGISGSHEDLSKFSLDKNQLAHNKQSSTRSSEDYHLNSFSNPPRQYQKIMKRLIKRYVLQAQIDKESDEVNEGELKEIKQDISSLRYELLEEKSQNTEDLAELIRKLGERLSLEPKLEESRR
TRPC4 agonist – opens the mouse TRPC4 cation channel; HEK293 TRPC4beta/mu-opioid, Fluo4 calcium fluorescence; stronger effect = higher value; B-score at 10 µM; 310,000 compounds, 0.49% hits;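 active = B-score above 5 SD of library B-scores, and initial fluorescence ratio not above library mean plus 5 SD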;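 also: positive B-score marks a calcium rise read as TRPC4 activation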
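Material: HEK293 stable line with TRPC4beta plus mu-opioid receptor; technique: Fluo4 calcium-sensitive dye fluorescence, kinetic, 1 Hz baseline; timing: Fluo4 dye loading 45 min at room temperature, 110 s recording; controls: assay buffer as low control, maximal DAMGO as high control; read-out: integrated baseline-normalised fluorescence ratio, converted to per-well B score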
TRPC6 inhibitor – inhibitors of mouse TRPC6 channel; HEK293-TRPC6, membrane potential dye, ACh-evoked depolarization; stronger effect = lower value; B-score at 10 µM; 310,000 compounds, 1.1% hits; AID 2553;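 active = B-score under library mean minus 3 SD, initial fluorescence not abnormally high, positive integrated signal ratio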;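 also: B-score derived from integrated fluorescence ratio over the kinetic read; more negative B-score means stronger inhibition of depolarization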
TRPC4 spec 2 – second check of whether TRPC6 inhibitors also affect mouse TRPC4; AID 2776; shares compounds with TRPC6 inhibitor; HEK293 TRPC4/MOR, membrane potential dye fluorescence; channel activated by saturating DAMGO dose; 920 compounds, 42% hits; inhibition, % at 10 µM;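 active = compounds whose fluorescence signal differed from control wells by over 3 SD, either direction, in both duplicate plates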
TRPC4 spec – mouse TRPC4 off-target activity of TRPC6 inhibitors; HEK293 TRPC4/mu-opioid, membrane potential fluorescence; 920 compounds, 61% hits; shares compounds with TRPC6 inhibitor; activity change, negative = inhibition, % at 10 µM; AID 2777;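 active = rise or fall in signal beyond 3 SD of buffer-only wells in both replicate plates, either sign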;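 also: integrated kinetic ratio of fluorescence range over baseline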
HEK293 MPD ctr 2-1 – second counter-screen for TRPC6 inhibitors: parental HEK293 cells; shares compounds with TRPC6 inhibitor; parental HEK293 membrane potential dye fluorescence; maximal acetylcholine challenge after compound addition; signal change vs control, % at 10 µM; 920 compounds, 31% hits; AID 2779;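 active = membrane potential signal moving either way by over 3 SD of the maximum-effect control, in both duplicate plates, meaning non-specific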
HEK293 MPD ctr-1 – counter-screen for TRPC6 inhibitors: effect in parental HEK293 cells | shares compounds with TRPC6 inhibitor | parental HEK293 membrane potential dye fluorescence | membrane potential signal change, % at 10 µM | 920 compounds, 60% hits;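 active = membrane potential signal shifting up or down by more than 3 SD of buffer-only wells, on both duplicate plates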
HEK293 MPD ctr-2 – counter-screen for TRPC6 modulators: effect in parental HEK293 cells. shares compounds with TRPC6 inhibitor. membrane potential signal change, % at 10 µM. 2,400 compounds, 51% hits. membrane potential dye fluorescence. AID 488924;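 active = membrane potential signal moves up or down beyond 5 SD from buffer-only wells, on both duplicate plates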
HEK293 MPD ctr 2-2 – parental HEK293 nonspecific activity of TRPC6 modulators, second screen; shares compounds with TRPC6 inhibitor; membrane potential dye fluorescence; after compound, maximal acetylcholine stimulation; inhibition, % at 10 µM; 2,400 compounds, 14% hits;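 active = membrane potential signal drops by more than 5 SD from the mean control signal, in both duplicate plates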;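 also: plate controls were acetylcholine ECmax control wells for no effect and buffer only wells for full effect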
TRPC4 ctr mod – mouse TRPC4 off-target activity of TRPC6 modulators; HEK293 TRPC4/mu-opioid, membrane potential fluorescence; shares compounds with TRPC6 inhibitor; percent change from control (negative = decrease, positive = increase), % at 10 µM; AID 488927; 2,400 compounds, 69% hits;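 active = membrane potential signal moved up or down beyond 5 SD of buffer control wells, in both duplicate plates, actives on both sides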;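 also: plate controls were assay buffer wells for no effect and DAMGO maximal-effect wells for full effect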
TRPC4 ctr inh 2 – second selectivity test of TRPC6 modulators against mouse TRPC4 | shares compounds with TRPC6 inhibitor | HEK293 TRPC4/mu-opioid, membrane potential dye fluorescence; stimulated with maximal-effect DAMGO | inhibition, % at 10 µM | 2,400 compounds, 55% hits | AID 488928;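 active = drop in membrane potential signal beyond 5 SD of the control wells in both duplicate plates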;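 also: TRPC4 counter screen for TRPC6 hits run under conditions tuned for TRPC6 not TRPC4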
TRPC6 inh conf – confirmation of mouse TRPC6 inhibitors | HEK293-TRPC6, membrane potential dye, ACh-evoked depolarization | shares compounds with TRPC6 inhibitor | inhibition, % at 10 µM | 3,300 compounds, 43% hits;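 active = fluorescence ratio falls more than 5 SD below the full-stimulation control mean, in both duplicate runs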;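 also: integrated fluorescence ratio of peak minus minimum over baseline after agonist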
TRPC6 act conf – mouse TRPC6 activator confirmation; AID 488961; 2,800 compounds, 11% hits; HEK293-TRPC6 membrane potential dye fluorescence, FDSS; activation, % at 10 µM; shares compounds with TRPC6 inhibitor;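 active = ratio signal rise beyond 5 SD above unstimulated control wells' mean, seen in both duplicate runs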;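 also: plate controls were buffer EC0 wells for no effect and acetylcholine ECmax response for full effect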
* = called active by the depositor.

What do the screens show for `O=C(NNC(=S)Nc1ccccc1)c1ccco1`?
TRPC4 block: inactive; TRPC4 PAM: inactive; TRPC6 activator: inactive; TRPC4 agonist: inactive; TRPC6 inhibitor: inactive

How did CCN(CC)c1ccc(CNc2nc3ccccc3n2CCN2CCCCC2)cc1 do in these assays?
TRPC4 block: inactive; TRPC4 PAM: inactive; TRPC6 activator: inactive; TRPC4 agonist: 119*; TRPC6 inhibitor: -5.91*; HEK293 MPD ctr-2: inactive; HEK293 MPD ctr 2-2: inactive; TRPC4 ctr mod: 31.5%*; TRPC4 ctr inh 2: 97.0%*; TRPC6 inh conf: 51.5%*; TRPC6 act conf: inactive

How did O=c1c2ccccc2[nH]c(=S)n1CCN1CCCC1 do in these assays?
TRPC4 block: inactive; TRPC4 PAM: inactive; TRPC6 activator: inactive; TRPC4 agonist: inactive; TRPC6 inhibitor: inactive

Results for Cc1c2c(n3c(nc4ccccc43)c1C#N)N(CCN(C)C)CC2 ?
TRPC4 block: inactive; TRPC4 PAM: inactive; TRPC6 activator: inactive; TRPC4 agonist: inactive; TRPC6 inhibitor: -10.6*; HEK293 MPD ctr-2: -324.0%*; HEK293 MPD ctr 2-2: 95.0%*; TRPC4 ctr mod: -59.5%*; TRPC4 ctr inh 2: 71.0%*; TRPC6 inh conf: 69.5%*; TRPC6 act conf: inactive

What do the screens show for `COC(=O)C1=NN(C(=O)c2cccc(Br)c2)C(O)(c2ccc(Cl)cc2)C1` (configuration not stated)?
TRPC4 block: inactive; TRPC4 PAM: inactive; TRPC6 activator: 30.1*; TRPC4 agonist: 100*; TRPC6 inhibitor: inactive; HEK293 MPD ctr-2: 457.0%*; HEK293 MPD ctr 2-2: inactive; TRPC4 ctr mod: 94.5%*; TRPC4 ctr inh 2: inactive; TRPC6 act conf: 326.5%*

Results for CC(C)(C)c1ccc(OCC(=O)N/N=C/c2ccsc2)cc1 ?
TRPC4 block: inactive; TRPC4 PAM: inactive; TRPC6 activator: inactive; TRPC4 agonist: inactive; TRPC6 inhibitor: inactive

Results for COC(=O)c1ccc(CN2CCN(CCC(C)C)C(CCO)C2)cc1 (configuration not stated) ?
TRPC4 block: inactive; TRPC4 PAM: inactive; TRPC6 activator: inactive; TRPC4 agonist: inactive; TRPC6 inhibitor: -5.19*; HEK293 MPD ctr-2: 99.0%*; HEK293 MPD ctr 2-2: inactive; TRPC4 ctr mod: 10.5%*; TRPC4 ctr inh 2: inactive; TRPC6 inh conf: inactive

What do the screens show for `NC(=O)[C@@H]1CCCN1C(=O)c1ccc2nc(Cc3cccc(Cl)c3)oc2c1`?
TRPC4 block: inactive; TRPC4 PAM: inactive; TRPC6 activator: inactive; TRPC4 agonist: inactive; TRPC6 inhibitor: inactive

Results for CCOC(=O)N1CCN(S(=O)(=O)c2ccc(C(=O)N(CCCN(C)C)c3nc4cc(OC)ccc4s3)cc2)CC1 ?
TRPC4 block: inactive; TRPC4 PAM: inactive; TRPC6 activator: inactive; TRPC4 agonist: inactive; TRPC6 inhibitor: -5.58*; HEK293 MPD ctr-2: inactive; HEK293 MPD ctr 2-2: inactive; TRPC4 ctr mod: -25.0%*; TRPC4 ctr inh 2: 81.0%*; TRPC6 inh conf: 73.0%*; TRPC6 act conf: inactive

Results for O=C1N/C(=N\S(=O)(=O)c2ccccc2)S/C1=C\c1cc([N+](=O)[O-])ccc1O ?
TRPC4 block: inactive; TRPC4 PAM: inactive; TRPC6 activator: 26.7*; TRPC4 agonist: inactive; TRPC6 inhibitor: inactive; HEK293 MPD ctr-2: 249.0%*; HEK293 MPD ctr 2-2: inactive; TRPC4 ctr mod: 46.0%*; TRPC4 ctr inh 2: inactive; TRPC6 inh conf: inactive; TRPC6 act conf: 159.5%*

Results for CCCCCCCn1c(=N)n(CC(=O)c2ccco2)c2ccccc21 ?
TRPC4 block: inactive; TRPC4 PAM: inactive; TRPC6 activator: inactive; TRPC4 agonist: inactive; TRPC6 inhibitor: -5.33*; HEK293 MPD ctr-2: 93.5%*; HEK293 MPD ctr 2-2: inactive; TRPC4 ctr mod: 16.0%*; TRPC4 ctr inh 2: 77.5%*; TRPC6 inh conf: 57.5%*; TRPC6 act conf: inactive

Results for Cc1ccc(-c2noc(CCC(=O)N3CCCc4ccccc43)n2)cc1 ?
TRPC4 block: inactive; TRPC4 PAM: inactive; TRPC6 activator: inactive; TRPC4 agonist: inactive; TRPC6 inhibitor: -6.42*; HEK293 MPD ctr-2: 104.0%*; HEK293 MPD ctr 2-2: inactive; TRPC4 ctr mod: 12.5%*; TRPC4 ctr inh 2: inactive; TRPC6 inh conf: 66.0%*

What do the screens show for `COc1ccc(S(=O)(=O)N(CC(=O)NC2CCCCC2)c2ccc(F)cc2)cc1`?
TRPC4 block: inactive; TRPC4 PAM: inactive; TRPC6 activator: inactive; TRPC4 agonist: inactive; TRPC6 inhibitor: inactive

How did COc1ccc(OC)c2c(C)cc(N3CCCCCC3)nc12 do in these assays?
TRPC4 block: -5*; TRPC4 PAM: inactive; TRPC6 activator: inactive; TRPC4 agonist: inactive; TRPC6 inhibitor: -6.63*; TRPC4 spec 2: 74.5%*; TRPC4 spec: -22.1%*; HEK293 MPD ctr 2-1: inactive; HEK293 MPD ctr-1: -419.0%*; TRPC6 inh conf: inactive; TRPC6 act conf: inactive

Bioassay records from PubChem BioAssay.
